Data set [1] deals with INS1. Description: Protection against tunicamycin ER stress-induced suppression of PDX1 mRNA expression in rat INS-1 cells up to 1 uM after 24 hrs by qRT-PCR analysis. It counts as functional, cell-based. The gist of the method: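 INS-1 cells were exposed to tunicamycin 0.1 μg/mL with compound or DMSO for 24 h. INS1, INS2, PDX1 and MafA mRNA were measured by qRT-PCR and normalized to cyclophilin A by the comparative Ct method. Triplicate wells, 3 independent experiments.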
For orientation: In qPCR the cycle at which signal appears reflects the starting amount.

The subject of data set [2] is INS1. Description: Effect on CHOP mRNA level in rat INS-1 cells up to 10 uM after 8 hrs by qRT-PCR analysis. In kind it is ADME, cell-based. The conditions noted are these: ins1, 8 h. The gist of the method:
(§1)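 INS-1 cells, 4×10^5 per well, were exposed to tunicamycin 0.1 μg/mL with compound or DMSO for 8 h. qRT-PCR for ATF4, CHOP, Bip, GRP94, or spliced XBP1 using splicing-specific primers. Values were normalized to cyclophilin A by ΔΔCt and given as fold over untreated control. Triplicate wells, 3 independent experiments.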

Data set [3] has as its system INS1. Description: Cytoprotective activity in rat INS-1 cells assessed as protection against tunicamycin-induced ER stress-mediated reduction in cell viability after 3 days by CellTiter-Glo assay relative tunicamycin. In kind it is functional. The conditions noted are these: INS1, 72 h. An outline of the steps:
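INS-1 cells, 3×10^3 per well, were co-treated with tunicamycin 0.1 μg/mL and compound for 72 h. Viability was read as intracellular ATP by luminescence and expressed as fold of no-tunicamycin cells. EC50 and maximum activity were taken as the increase in viability versus tunicamycin alone. Triplicate wells, three independent experiments.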
In general terms: ATP-based viability assays read luminescence as a measure of living cells.

A further data set has as its system Beta-TC6. Put plainly: Cytotoxicity against mouse BetaTC6 cells assessed as reduction in cell viability up to 40 uM after 3 days by CellTiter-Glo assay. It counts as cell-based. The conditions noted are these: beta-tc6, 72 h.
Data set [4] deals with INS1. Description: Cytoprotective activity against tunicamycin ER stress-induced apoptosis in rat INS-1 cells assessed as inhibition of tunicamycin-induced cleaved caspase3 expression up to 1 uM after 24 hrs by Western blot analysis. It counts as functional, cell-based. An outline of the steps: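 INS-1 cells, 8×10^5 per 60-mm dish, were exposed to tunicamycin 0.1 μg/mL plus compound or DMSO for 24 h. 20 μg lysate protein was run on 7% SDS-PAGE and immunoblotted for cleaved caspase-3 and PARP (1:1000), with α-tubulin as loading control; 3 independent experiments.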
Background: Immunoblotting shows a protein as a band on a membrane.

Data set [5] concerns INS1. Description: Protection against tunicamycin ER stress-induced suppression of glucose-stimulated insulin secretion in rat INS-1 cells after 24 hrs by ELISA. It counts as functional, cell-based. An outline of the steps: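 INS-1 cells were given tunicamycin 0.1 μg/mL and compound for 24 h, preincubated 1 h in KRBH (pH 7.4, 2% BSA) with 2.5 mM glucose, then given 1 h at low or high glucose. Secreted insulin was measured by ELISA and corrected for total protein (Bradford). Triplicate wells, three independent experiments.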

The target of data set [6] is T1, Eukaryotic translation initiation factor 2-alpha kinase 3 (Rattus norvegicus, UniProt Q9Z1Z1).
T1 sequence (Q9Z1Z1 whole entry): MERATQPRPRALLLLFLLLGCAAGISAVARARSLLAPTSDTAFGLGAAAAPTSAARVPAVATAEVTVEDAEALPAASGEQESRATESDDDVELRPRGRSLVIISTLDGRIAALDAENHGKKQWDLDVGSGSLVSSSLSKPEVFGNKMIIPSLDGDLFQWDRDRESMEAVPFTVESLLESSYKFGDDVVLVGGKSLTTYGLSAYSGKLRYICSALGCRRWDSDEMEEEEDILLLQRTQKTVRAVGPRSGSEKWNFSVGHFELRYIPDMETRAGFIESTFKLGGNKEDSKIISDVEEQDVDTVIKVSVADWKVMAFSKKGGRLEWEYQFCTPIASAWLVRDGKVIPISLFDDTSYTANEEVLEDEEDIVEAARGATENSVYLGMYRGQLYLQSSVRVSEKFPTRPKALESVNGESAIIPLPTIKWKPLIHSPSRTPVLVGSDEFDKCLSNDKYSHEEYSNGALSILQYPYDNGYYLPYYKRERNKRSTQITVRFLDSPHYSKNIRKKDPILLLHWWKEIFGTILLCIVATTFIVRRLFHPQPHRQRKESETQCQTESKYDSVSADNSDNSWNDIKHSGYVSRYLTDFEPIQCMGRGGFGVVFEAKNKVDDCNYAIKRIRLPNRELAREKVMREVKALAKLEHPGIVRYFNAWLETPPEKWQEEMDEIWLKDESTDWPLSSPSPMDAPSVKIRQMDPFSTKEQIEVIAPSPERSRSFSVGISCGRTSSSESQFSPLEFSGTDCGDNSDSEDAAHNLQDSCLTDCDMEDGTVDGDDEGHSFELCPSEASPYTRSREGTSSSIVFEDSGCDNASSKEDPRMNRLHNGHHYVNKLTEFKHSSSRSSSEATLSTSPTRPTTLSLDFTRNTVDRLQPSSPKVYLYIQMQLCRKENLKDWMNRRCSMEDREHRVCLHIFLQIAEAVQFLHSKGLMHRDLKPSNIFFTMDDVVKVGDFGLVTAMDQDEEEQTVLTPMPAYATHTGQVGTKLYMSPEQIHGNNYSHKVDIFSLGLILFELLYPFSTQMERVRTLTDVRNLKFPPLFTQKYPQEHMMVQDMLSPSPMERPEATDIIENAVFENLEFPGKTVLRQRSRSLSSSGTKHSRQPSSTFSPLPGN
Put plainly: Inhibition of PERK activation in rat INS-1 cells assessed as suppression of tunicamycin-induced CHOP mRNA expression after 8 hrs by qRT-PCR analysis. It counts as cell-based. The gist of the method: as §1

For data set [7], the target named is T2, Cyclic AMP-dependent transcription factor ATF-6 alpha (Rattus norvegicus) (UniProt G3V909).
T2 sequence (whole entry): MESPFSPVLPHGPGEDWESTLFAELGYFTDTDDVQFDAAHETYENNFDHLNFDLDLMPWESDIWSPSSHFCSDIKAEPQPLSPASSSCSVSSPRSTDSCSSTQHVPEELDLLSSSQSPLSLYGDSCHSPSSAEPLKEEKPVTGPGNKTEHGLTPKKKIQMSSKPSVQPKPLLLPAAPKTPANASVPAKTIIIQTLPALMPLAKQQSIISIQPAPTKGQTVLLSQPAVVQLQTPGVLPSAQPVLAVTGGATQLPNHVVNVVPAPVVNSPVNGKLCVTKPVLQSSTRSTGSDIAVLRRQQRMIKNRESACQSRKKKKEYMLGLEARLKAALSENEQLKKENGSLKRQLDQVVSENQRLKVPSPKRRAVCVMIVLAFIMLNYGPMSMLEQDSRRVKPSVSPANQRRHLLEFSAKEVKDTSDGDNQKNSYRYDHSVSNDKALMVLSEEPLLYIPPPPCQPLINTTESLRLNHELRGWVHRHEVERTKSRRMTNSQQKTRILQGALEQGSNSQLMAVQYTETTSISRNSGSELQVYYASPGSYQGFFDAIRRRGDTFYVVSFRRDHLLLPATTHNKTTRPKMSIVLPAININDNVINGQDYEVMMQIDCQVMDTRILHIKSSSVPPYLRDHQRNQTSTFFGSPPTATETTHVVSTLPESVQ
Description: Inhibition of tunicamycin ER stress-induced ATF6 activation in rat INS-1 cells assessed as suppression of increase in Bip mRNA levels up to 10 uM after 8 hrs by qRT-PCR analysis. It counts as cell-based. An outline of the steps:
as §1

Calls of active or inactive are those of the source. The calls are words filed in the database; no cut-off is given here.

Here are results for one compound from ChEMBL document CHEMBL4038317, “Discovery of a Benzamide Derivative That Protects Pancreatic β-Cells against Endoplasmic Reticulum Stress” (J Med Chem, 2017).

In general, IC50 refers to the concentration needed to halve the response being measured. As for `O=C(NCc1ccc(C(F)(F)F)cc1)c1cccc(CN2CCCCC2)c1`, the result in the data set with INS1 [1] and with INS1 [5] was Active. For the same compound, the Activity entry in the data set on INS1 [2] and in the data set with Beta-TC6 was “Non-Toxic” in each case. The Emax in the data set with INS1 [3] worked out at 97%. Also, the inhibition result (with INS1 [4]; in data set [7]) was “Active” throughout. Moreover, the IC50 in data set [6] was 37 nM.
